Measurements reported in ChEMBL document CHEMBL2177098, “Synthesis and evaluation of novel ¹⁸F labeled 2-pyridinylbenzoxazole and 2-pyridinylbenzothiazole derivatives as ligands for positron emission tomography (PET) imaging of β-amyloid plaques” (J Med Chem, 2012).
Activity calls are given as the source filed them. The rule behind the calls is not given here.

Legend:
Mus musculus [1] = species on record: Mus musculus; assay: Binding affinity to amyloid beta plaques in transgenic C57BL6 mouse cortex expressing APP Swedish mutant/PSEN1 at 370 KBq/100 ul after 1 hr by thioflavinS-staining method; conditions: tested as the 18F-labelled form
How it was run: (§1)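 Paraffin brain sections from 12-month-old Tg mice (C57BL6, APPswe/PSEN1) and age-matched controls, deparaffinized through xylene and graded ethanol, then PBS (0.2 M, pH 7.4) 30 min. Incubated with 18F tracer (370 KBq per 100 μL) 1 h at room temperature, washed in 40% EtOH, rinsed in water, then phosphor plate exposure 2 h. The same sections were afterwards stained with 0.125% thioflavin S in 10% EtOH for 3 min and washed in 40% EtOH.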

[2] = target: Amyloid-beta precursor protein (Homo sapiens) (UniProt P05067); assay: Binding affinity to amyloid beta plaques in Alzheimer patient brain at 370 KBq/100 ul after 1 hr by autoradiographic analysis; conditions: tested as the 18F-labelled form
Mus musculus [3] = species on record: Mus musculus; assay: Binding affinity to amyloid beta plaques in transgenic C57BL6 mouse cortex expressing APP Swedish mutant/PSEN1 at 370 KBq/100 ul after 1 hr by autoradiographic analysis; conditions: tested as the 18F-labelled form; how it was run: as §1
Mus musculus [4] = species on record: Mus musculus; assay: Binding affinity to amyloid beta plaques in transgenic C57BL6 mouse hippocampus expressing APP Swedish mutant/PSEN1 at 370 KBq/100 ul after 1 hr by thioflavinS-staining method; assay type: tissue-based; conditions: tested as the 18F-labelled form; how it was run: as §1
[5] = Displacement of [125I]-IMPY from amyloid beta (1 to 42) fibrils after 2 hrs by gamma-counting analysis
How it was run: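 Competition binding with aggregated Aβ1-42 fibrils and [125I]IMPY (60000−100000 cpm/100 μL) in 0.05% BSA (1 mL total); inhibitors 10⁻⁴−10^−8.5 M in ethanol. Incubated 37 °C for 2 h, then GF/B vacuum filtration with PBS (0.02 M, pH 7.4) washes and γ counting. Three repeats; IC50 converted to Ki by Cheng−Prusoff.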

Mus musculus [6] = species on record: Mus musculus; assay: Binding affinity to amyloid beta plaques in transgenic C57BL6 mouse hippocampus expressing APP Swedish mutant/PSEN1 at 370 KBq/100 ul after 1 hr by autoradiographic analysis; assay type: tissue-based; conditions: tested as the 18F-labelled form; how it was run: as §1

Chain of Amyloid-beta precursor protein (Homo sapiens) (P05067 whole entry): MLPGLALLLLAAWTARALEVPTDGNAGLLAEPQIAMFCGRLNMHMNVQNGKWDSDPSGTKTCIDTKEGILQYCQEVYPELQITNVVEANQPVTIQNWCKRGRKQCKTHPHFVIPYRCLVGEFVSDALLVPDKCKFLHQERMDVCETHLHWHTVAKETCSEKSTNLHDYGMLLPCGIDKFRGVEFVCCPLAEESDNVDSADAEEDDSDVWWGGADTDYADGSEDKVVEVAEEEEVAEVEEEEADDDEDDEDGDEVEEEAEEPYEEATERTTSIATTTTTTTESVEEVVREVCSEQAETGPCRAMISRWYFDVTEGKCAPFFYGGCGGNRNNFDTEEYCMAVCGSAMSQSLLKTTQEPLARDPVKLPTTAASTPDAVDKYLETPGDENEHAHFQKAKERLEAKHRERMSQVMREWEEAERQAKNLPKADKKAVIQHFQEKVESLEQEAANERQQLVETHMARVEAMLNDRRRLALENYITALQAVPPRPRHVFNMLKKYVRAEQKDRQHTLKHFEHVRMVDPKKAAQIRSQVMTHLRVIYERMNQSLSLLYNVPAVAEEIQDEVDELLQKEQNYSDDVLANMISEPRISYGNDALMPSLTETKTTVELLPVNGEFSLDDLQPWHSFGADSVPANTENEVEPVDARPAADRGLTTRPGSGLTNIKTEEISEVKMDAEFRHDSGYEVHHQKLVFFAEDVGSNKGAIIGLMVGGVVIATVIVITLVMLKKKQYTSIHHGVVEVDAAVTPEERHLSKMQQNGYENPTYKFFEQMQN

Compound: CNc1ccc(-c2nc3ccc(OCCOCCOCCF)cc3s2)cn1
- Activity (Mus musculus [1]): Active
- Activity [2]: Active
- Activity (Mus musculus [3]): Active
- Activity (Mus musculus [4]): Active
- Ki [5]: 9.3 nM
- Activity (Mus musculus [6]): Active
